Reference: PMC3580954 (Biopolymers, 2013)
Positions count from the first letter of the chain named. Read-outs that look alike come from different tables or passages of the source. Residues, ends and D or L forms follow the SMILES beside them. No end group written: not given here.

T1: wt hPrRP receptor (Homo sapiens, UniProt P49683)
T1 sequence (P49683 1-370): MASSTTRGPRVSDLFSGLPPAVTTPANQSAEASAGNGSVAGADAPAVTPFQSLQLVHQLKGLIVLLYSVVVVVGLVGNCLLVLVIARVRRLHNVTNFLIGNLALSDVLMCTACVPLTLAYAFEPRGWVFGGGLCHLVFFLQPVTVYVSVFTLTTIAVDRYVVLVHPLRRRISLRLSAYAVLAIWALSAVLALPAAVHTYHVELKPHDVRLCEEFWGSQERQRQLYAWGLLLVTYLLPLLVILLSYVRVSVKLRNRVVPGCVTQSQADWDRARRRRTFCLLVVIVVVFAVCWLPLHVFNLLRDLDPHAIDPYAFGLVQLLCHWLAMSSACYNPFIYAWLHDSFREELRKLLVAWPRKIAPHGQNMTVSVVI

T2: wt PrRP receptor (Homo sapiens, UniProt P49683)
T2 sequence (P49683 1-370): T1 sequence (P49683 1-370)

T3: W^2.71A PrRP receptor (Homo sapiens, UniProt P49683, W127A)
T3 sequence (P49683 1-370 W127A): T1 sequence (P49683 1-370) with W127A

T4: Y^2.64A PrRP receptor (Homo sapiens, UniProt P49683, Y120A)
T4 sequence (P49683 1-370 Y120A): T1 sequence (P49683 1-370) with Y120A

T5: PrRP receptor (GPR10) (Homo sapiens, UniProt P49683)
T5 chain: T1 sequence (P49683 1-370)


What was measured:
wt hPrRP receptor = target: T1, wt hPrRP receptor; experiment: Signal transduction; type: cell-based; conditions: SD
Method in brief: (§1)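 COS-7 cells were transiently transfected with 0.4 µg plasmid of human PrRP receptor or its site-directed mutant, C-terminally fused to EYFP. One day after transfection and 16 h before stimulation, cells were labelled with 2 µCi/mL [³H]myo-inositol. They were then stimulated with increasing peptide concentrations for 1 h at 37°C in DMEM with 10 mM LiCl, and lysed in 0.1 M NaOH. IP was separated by anion exchange and counted by scintillation. EC50 came from concentration-response curves; runs were in duplicate, repeated ≥2 times.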

wt PrRP receptor = target: T2, wt PrRP receptor; experiment: Radioligand displacement; type: binding
Method in brief: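 COS-7 cells (1.5 × 10⁶ seeded) were transiently transfected at 60–70% confluency with 4 µg of EYFP-fused human PrRP receptor DNA. About 24 h later, competition binding was run on intact cells against 1 nM N[propionyl³H]hPrRP20. IC50 came from a one-site competition fit, with triplicates.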

W^2.71A PrRP receptor = target: T3, W^2.71A PrRP receptor; experiment: IP accumulation assay, W^2.71A receptor mutant; type: cell-based; conditions: SD
Method in brief: as §1

Y^2.64A PrRP receptor = target: T4, Y^2.64A PrRP receptor; experiment: IP accumulation assay, Y^2.64A receptor mutant; type: cell-based; conditions: SD
Method in brief: as §1

PrRP receptor (GPR10) [1] = target: T5, PrRP receptor (GPR10); experiment: radioligand displacement on transfected COS-7 cells
PrRP receptor (GPR10) [2] = target: T5, PrRP receptor (GPR10); experiment: radioligand binding on transfected COS-7 cells

Row | Molecule | EC50 (wt hPrRP receptor) [nM] | IC50 (PrRP receptor (GPR10) [1]) [nM] | also measured
1 | CC[C@H](C)[C@H](N)C(=O)N[C@@H](CC(N)=O)C(=O)N1CCC[C@H]1C(=O)N[C@@H](C)C(=O)N[C@@H](Cc1c[nH]c2ccccc12)C(=O)N[C@@H](Cc1ccc(O)cc1)C(=O)N[C@@H](C)C(=O)N[C@@H](CO)C(=O)N[C@@H](CCCNC(=N)N)C(=O)NCC(=O)N[C@H](C(=O)N[C@@H](CCCNC(=N)N)C(=O)N1CCC[C@H]1C(=O)N[C@H](C(=O)NCC(=O)N[C@@H](CCCNC(=N)N)C(=O)N[C@@H](Cc1ccccc1)C(N)=O)C(C)C)[C@@H](C)CC [PrRP4-20] (H-INPAWYASRGIRPVGRF-NH2) | 1 ± 0.2 |  | 
2 | CC[C@H](C)[C@H](NC(=O)CNC(=O)[C@H](CCCNC(=N)N)NC(=O)[C@H](CO)NC(=O)[C@H](C)NC(=O)[C@H](Cc1ccc(O)cc1)NC(=O)[C@H](Cc1c[nH]c2ccccc12)NC(=O)[C@H](C)NC(=O)[C@@H]1CCCN1C(=O)[C@H](CC(N)=O)NC(=O)[C@@H](NC(=O)[C@H](CC(=O)O)NC(=O)[C@@H]1CCCN1C(=O)[C@@H](N)[C@@H](C)O)[C@@H](C)CC)C(=O)N[C@@H](CCCNC(=N)N)C(=O)N1CCC[C@H]1C(=O)N[C@H](C(=O)NCC(=O)N[C@@H](CCCNC(=N)N)C(=O)N[C@@H](C)C(N)=O)C(C)C [A^20PrRP20] (H-TPDINPAWYASRGIRPVGRA-NH2) | 20 ± 5 |  | IC50 (wt PrRP receptor; SD): 870 ± 288 nM
3 | CC[C@H](C)[C@H](NC(=O)CNC(=O)[C@H](CCCNC(=N)N)NC(=O)[C@H](CO)NC(=O)[C@H](C)NC(=O)[C@H](Cc1ccc(O)cc1)NC(=O)[C@H](Cc1c[nH]c2ccccc12)NC(=O)[C@H](C)NC(=O)[C@@H]1CCCN1C(=O)[C@H](CC(N)=O)NC(=O)[C@@H](NC(=O)[C@H](CC(=O)O)NC(=O)[C@@H]1CCCN1C(=O)[C@@H](N)[C@@H](C)O)[C@@H](C)CC)C(=O)N[C@@H](C)C(=O)N1CCC[C@H]1C(=O)N[C@H](C(=O)NCC(=O)N[C@@H](CCCNC(=N)N)C(=O)N[C@@H](Cc1ccccc1)C(N)=O)C(C)C [A^15PrRP20] (H-TPDINPAWYASRGIAPVGRF-NH2) | 49 ± 12 |  | IC50 (wt PrRP receptor; SD): 882 ± 376 nM
4 | CC[C@H](C)[C@H](N)C(=O)N[C@@H](CCCNC(=N)N)C(=O)N1CCC[C@H]1C(=O)N[C@H](C(=O)NCC(=O)N[C@@H](CCCNC(=N)N)C(=O)N[C@@H](Cc1ccccc1)C(N)=O)C(C)C [PrRP14-20] (H-IRPVGRF-NH2) | 14 ± 2 |  | 
5 | CC[C@H](C)[C@H](NC(=O)CNC(=O)[C@H](CCCNC(=N)N)NC(=O)[C@H](CO)NC(=O)[C@H](C)NC(=O)[C@H](Cc1ccc(O)cc1)NC(=O)[C@@H](N)Cc1c[nH]c2ccccc12)C(=O)N[C@@H](CCCNC(=N)N)C(=O)N1CCC[C@H]1C(=O)N[C@H](C(=O)NCC(=O)N[C@@H](CCCNC(=N)N)C(=O)N[C@@H](Cc1ccccc1)C(N)=O)C(C)C [PrRP8-20] (H-WYASRGIRPVGRF-NH2) | 2.3 ± 0.5 |  | EC50 (W^2.71A PrRP receptor): 2120 ± 390 nM; EC50 (Y^2.64A PrRP receptor): 434 ± 96 nM
6 | CC[C@H](C)[C@H](NC(=O)CNC(=O)[C@H](CCCNC(=N)N)NC(=O)[C@H](CO)NC(=O)[C@H](C)NC(=O)[C@H](Cc1ccc(O)cc1)NC(=O)[C@H](Cc1c[nH]c2ccccc12)NC(=O)[C@H](C)NC(=O)[C@@H]1CCCN1C(=O)[C@H](CC(N)=O)NC(=O)[C@@H](NC(=O)[C@H](CC(=O)O)NC(=O)[C@@H]1CCCN1C(=O)[C@@H](N)[C@@H](C)O)[C@@H](C)CC)C(=O)N[C@@H](CCCNC(=N)N)C(=O)N1CCC[C@H]1C(=O)N[C@H](C(=O)NCC(=O)N[C@@H](C)C(=O)N[C@@H](Cc1ccccc1)C(N)=O)C(C)C [A^19PrRP20] (H-TPDINPAWYASRGIRPVGAF-NH2) | 1200 ± 231 |  | IC50 (wt PrRP receptor): > 10000 nM
7 | TPDINPAWYASRGIRPVGRF-NH2 |  | 4.1 | 
8 | WYASRGIRPVGRF-NH2 [PrRP8-20] |  | 7 | 
9 | IRPVGRF-NH2 [PrRP14-20] |  | 430 | 
10 | {(3H)propionyl}-TPDINPAWYASRGIRPVGRF-NH2 |  |  | Kd (PrRP receptor (GPR10) [2]): 0.58 nM
11 | INPAWYASRGIRPVGRF-NH2 [PrRP4-20] |  | 1.2 | 
